Laboratory results as given in ChEMBL document CHEMBL5335799, “Design, Synthesis, and Evaluation of Inhibitors of Hedgehog Acyltransferase” (J Med Chem, 2024).
pEC50, pIC50: −log10 of the molar value. Each block holds one compound with its values, some of them ahead of it.

Tests used:
[1] = Cytotoxicity against human SHH+ HEK293a cells assessed as cell viability at 25 uM measured after 72 hrs by MTS assay relative to control; assay type: toxicity, cell-based, HEK293-A; conditions: read-out: Activity
[2] = Cytotoxicity against human SHH+ HEK293a cells assessed as cell viability at 12.5 uM measured after 72 hrs by MTS assay relative to control; assay type: toxicity, cell-based, HEK293-A; conditions: read-out: Activity
[3] = biological target: T1, Protein-cysteine N-palmitoyltransferase HHAT (Homo sapiens, UniProt Q5VTY9); test: Inhibition of human recombinant HHAT using SHH-FAM peptide as substrate at 25 uM for 30 mins by acylation coupled lipophilic induction of polarization (acyl-cLIP) assay relative to control
T1 sequence (Q5VTY9 whole entry): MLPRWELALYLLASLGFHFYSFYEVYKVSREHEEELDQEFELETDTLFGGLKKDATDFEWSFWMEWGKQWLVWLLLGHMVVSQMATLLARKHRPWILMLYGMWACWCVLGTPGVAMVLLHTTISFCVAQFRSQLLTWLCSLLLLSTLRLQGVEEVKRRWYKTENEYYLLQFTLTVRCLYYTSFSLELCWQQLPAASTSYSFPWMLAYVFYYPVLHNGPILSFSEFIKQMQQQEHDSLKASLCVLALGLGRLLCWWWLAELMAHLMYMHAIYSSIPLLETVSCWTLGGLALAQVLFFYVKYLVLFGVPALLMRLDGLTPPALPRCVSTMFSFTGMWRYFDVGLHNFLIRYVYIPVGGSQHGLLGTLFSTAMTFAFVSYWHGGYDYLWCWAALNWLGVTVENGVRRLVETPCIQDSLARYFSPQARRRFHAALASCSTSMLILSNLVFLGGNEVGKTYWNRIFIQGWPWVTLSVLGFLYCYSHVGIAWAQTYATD
Procedure, shortened: (§1)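 DDM-solubilized recombinant HHAT mixed with SHH N-terminal FAM peptide and inhibitor or DMSO in MES buffer pH 6.5 with DTT, TCEP and BSA. Reaction started with palmitoyl-CoA; fluorescence anisotropy followed over 30 min in quadruplicate wells. Initial rates from linear regression were normalized to DMSO and no-enzyme controls.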

[4] = biological target: T1, Protein-cysteine N-palmitoyltransferase HHAT; test: Inhibition of human recombinant HHAT using SHH-FAM peptide as substrate at 50 uM for 30 mins by acylation coupled lipophilic induction of polarization (acyl-cLIP) assay relative to control; procedure, shortened: as §1
[5] = Cytotoxicity against human SHH+ HEK293a cells assessed as cell viability measured after 72 hrs by MTS assay; assay type: toxicity, cell-based, HEK293-A
Procedure, shortened: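 HEK293a SHH+ cells seeded at 5000/well and cultured 24 h. They were then exposed 72 h to vehicle, puromycin (2 μg/mL) or compound (0.14–100 μM final) in DMEM with 10% FBS. MTS/PMS added for 3 h at 37 °C and absorbance read at 490 nm. Signal normalized to vehicle and puromycin; CC50 from a variable-slope sigmoidal fit.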

[6] = biological target: T1, Protein-cysteine N-palmitoyltransferase HHAT; test: Inhibition of human recombinant HHAT using SHH-FAM peptide as substrate for 30 mins by acylation coupled lipophilic induction of polarization (acyl-cLIP) assay; procedure, shortened: as §1
[7] = Permeability of compound at pH 7.4 by PAMPA assay; assay type: ADME
Procedure, shortened: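 Passive diffusion across an artificial membrane of 2% phosphatidylcholine in dodecane. Test compound at 10 μM was incubated 16 h at 30 °C, with donor pH 5, 6.5 or 7.4.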

[8] = Apparent permeability across apical to basolateral side in human Caco-2 cells at 10 uM pH 7.4 measured after 2 hrs by LC-MS/MS analysis; assay type: ADME, cell-based; conditions: caco-2, pH 7.4, 2 h
Procedure, shortened: (§2)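 Caco-2 cells grown in DMEM with 10% FBS, penicillin and streptomycin for 10 days, then plated; monolayer confluency checked by TEER. Compound at 10 μM (1% DMSO) in HBSS pH 7.4 added to apical or basal wells and incubated 2 h at 37 °C. Lucifer yellow used to confirm membrane integrity afterwards. Both chambers quantified by LC-MS/MS against a matrix-matched standard curve.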

[9] = Apparent permeability across basolateral to apical side in human Caco-2 cells at 10 uM pH 7.4 measured after 2 hrs by LC-MS/MS analysis; assay type: ADME, cell-based; conditions: caco-2, pH 7.4, 2 h; procedure, shortened: as §2
[10] = biological target: T1, Protein-cysteine N-palmitoyltransferase HHAT; test: Inhibition of HHAT in human HEK293a SHH+ cells incubated with compound for 24 hrs followed by transferred into SHH-Light2 cells cellular incubated for 48 hrs by Renilla/Firefly luciferase reporter assay; assay type: cell-based, HEK293-A
Procedure, shortened: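 HEK293a SHH+ cells (120,000/well) were given compound (0.041–30 μM final) or 0.2% DMSO for 24 h. Conditioned medium was cleared at 1000g and added to SHH-Light2 cells (NIH3T3-derived, Gli-Firefly plus constitutive Renilla) in triplicate wells for 48 h.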

- inhibition [3]: 31%
- inhibition [4]: 53%
- pIC50 [6]: 4.37
SMILES: Cc1cccc(C2c3ccsc3CCN2C(=O)NCCCC(C)C)n1 (stereo not drawn)
- viability at 72 h, 25 µM [1]: 22%
- viability at 72 h, 12.5 µM [2]: 32%
- CC50 at 72 h [5]: 6.1 µM

- pIC50 [6]: 5.32
SMILES: CCC(C)CNCC(=O)N1CCc2sccc2C1c1ccccc1O (stereo not drawn)

- permeability [7]: Impermeable
SMILES: CCC(C)CNCC(=O)N1CCc2sccc2C1c1cccc(C)c1 (stereo not drawn)

- inhibition [4]: 56%
SMILES: CC(=O)N1CCc2sccc2[C@@H]1c1cccc(C)n1

- permeability [8]: Permeable
- permeability [7]: Permeable
- permeability [9]: Permeable
SMILES: C=CCNCC(=O)N1CCc2sccc2C1COc1ccc(Cl)cc1 (stereo not drawn)

- permeability [7]: Permeable
SMILES: CC(=O)N1CCc2sccc2C1c1ccccc1 (stereo not drawn)

- inhibition [4]: 91%
SMILES: COc1ccccc1C1c2ccsc2CCN1C(C)=O (stereo not drawn)

- permeability [7]: Permeable
SMILES: CC(=O)N1CCc2ccccc2C1c1ccccc1 (stereo not drawn)

- pEC50 [10]: < 4.52
SMILES: Cc1cccc([C@@H]2c3ccsc3CCN2C(=O)CNCC(C)C)n1

- permeability [7]: Permeable
SMILES: CCC(C)CNCC(=O)N1CCc2ccccc2C1c1ccccc1 (stereo not drawn)

- permeability [8]: Permeable
- permeability [7]: Permeable
- permeability [9]: Permeable
SMILES: CCC(C)CNCC(=O)N1CCc2sccc2C1c1cccc(C)n1 (racemic)

- inhibition [4]: 16%
SMILES: c1ccc(C2NCCc3sccc32)cc1 (stereo not drawn)

- inhibition [3]: 3%
- inhibition [4]: 6%
SMILES: N[C@@H](Cc1ccccc1)C(=O)N1CCc2sccc2C1c1ccccc1 (stereo partly drawn)
